# Test results taken from ChEMBL document CHEMBL3091314, “Synthesis, cytotoxic evaluation and molecular docking study of 2-alkylthio-4-(2,3,4-trimethoxyphenyl)-5-aryl-thiazoles as tubulin polymerization inhibitors” (Bioorg Med Chem, 2013).
# pIC50: −log10 of the molar value. The source made the active and inactive calls. The rule behind the calls is not given here.
# How the values were obtained:
# [1] = species: Ovis aries; test: Inhibition of sheep brain tubulin polymerization at 10 uM after 15 mins
# Summary of the method: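 Purified tubulin (12 µM) preincubated 15 min with compound at 10 µM final in PEM buffer (100 mM PIPES pH 6.9, 1 mM MgSO4, 1 mM EGTA), then cooled to 0 °C. GTP added to 1 mM final; assembly started by warming from 0 to 37 °C and followed by absorbance at 350 nm. Duplicate experiments; CA-4 as positive control.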
# [2] = tested on: MCF7; test: Cytotoxicity against human MCF7 cells after 48 hrs by MTT assay; type: functional, cell-based; conditions: MCF7, 48 h
# Summary of the method: (§1)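 Cells grown in RPMI-1640 with 10% heat-inactivated FBS, penicillin and streptomycin, seeded at 8000–10,000 viable cells/well and left 48 h to attach. Exposed to 0.001–100 µM compound (DMSO final <0.1%) for 24 or 48 h depending on cell line. MTT (5 mg/ml in PBS) added for 4 h at 37 °C, formazan dissolved in DMSO, absorbance read at 550 nm against 690 nm. Triplicates; IC50 by nonlinear regression, mean ± SD.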
# [3] = tested on: AGS; test: Cytotoxicity against human AGS cells after 48 hrs by MTT assay; type: functional, cell-based; summary of the method: as §1
# [4] = tested on: HT-29; test: Cytotoxicity against human HT-29 cells after 48 hrs by MTT assay; type: functional, cell-based; conditions: HT-29, 48 h; summary of the method: as §1
# [5] = tested on: NIH3T3; test: Cytotoxicity against mouse NIH/3T3 cells after 48 hrs by MTT assay; type: cell-based; conditions: NIH3T3, 48 h; summary of the method: as §1
# [6] = tested on: NIH3T3; test: Cell cycle arrest in mouse NIH/3T3 cells assessed as accumulation at S phase at 25 uM after 24 hrs using propidium iodide staining by flow cytometric analysis (reference value: 24.39%); type: cell-based; conditions: nih3t3, 24 h
# Summary of the method: (§2)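 NIH-3T3 cells treated with 25 or 50 µM for 24 h. Collected by centrifugation, fixed in 75% ethanol at 4 °C for 0.5 h, then resuspended in PBS with 0.1% Triton X-100, 10 µg/mL propidium iodide and 100 µg/mL RNase A at 37 °C for 0.5 h. DNA content read on a FACSCalibur flow cytometer. CA-4 (0.05 µM) served as positive control.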
# [7] = tested on: NIH3T3; test: Cell cycle arrest in mouse NIH/3T3 cells assessed as accumulation at G2/M phase at 25 uM after 24 hrs using propidium iodide staining by flow cytometric analysis (reference value: 35.70%); type: cell-based; conditions: nih3t3, 24 h; summary of the method: as §2
# [8] = tested on: NIH3T3; test: Cell cycle arrest in mouse NIH/3T3 cells assessed as accumulation at G0/G1 phase at 25 uM after 24 hrs using propidium iodide staining by flow cytometric analysis (reference value: 39.91%); type: cell-based; conditions: nih3t3, 24 h; summary of the method: as §2
# [9] = tested on: NIH3T3; test: Cell cycle arrest in mouse NIH/3T3 cells assessed as accumulation at S phase at 50 uM after 24 hrs using propidium iodide staining by flow cytometric analysis (reference value: 24.39%); type: cell-based; conditions: nih3t3, 24 h; summary of the method: as §2
# [10] = tested on: NIH3T3; test: Cell cycle arrest in mouse NIH/3T3 cells assessed as accumulation at G2/M phase at 50 uM after 24 hrs using propidium iodide staining by flow cytometric analysis (reference value: 35.70%); type: cell-based; conditions: nih3t3, 24 h; summary of the method: as §2
# [11] = tested on: NIH3T3; test: Cell cycle arrest in mouse NIH/3T3 cells assessed as accumulation at G0/G1 phase at 50 uM after 24 hrs using propidium iodide staining by flow cytometric analysis (reference value: 39.91%); type: cell-based; conditions: nih3t3, 24 h; summary of the method: as §2
tubulin polymerization inhibition (active/inactive) [1],Activity [6] [%],Activity [7] [%],Activity [8] [%],Activity [9] [%],Activity [10] [%],Activity [11] [%],Structure (SMILES),pIC50 [2],pIC50 [3],pIC50 [4],pIC50 [5]
Active,,,,,,,COc1ccc(-c2nc(SCc3ccccc3)sc2-c2ccc(F)cc2)c(OC)c1OC,4.73,4.74,4.73,4.38
,,,,,,,COc1ccc(-c2nc(SC)sc2-c2ccc([N+](=O)[O-])cc2)c(OC)c1OC,,< 4.00,4.34,< 4.00
,,,,,,,COc1ccc(-c2nc(SC)sc2-c2ccccc2)c(OC)c1OC,,4.57,4.11,4.66
Active,28.12,37.64,34.24,26.67,57.41,15.92,COc1ccc(-c2nc(SCc3ccccc3)sc2-c2ccc(Cl)cc2)c(OC)c1OC,4.90,4.80,5.05,4.69
,,,,,,,COc1ccc(-c2nc(SC)sc2-c2ccc(F)cc2)c(OC)c1OC,,4.01,4.10,4.38
Active,,,,,,,COc1ccc(-c2nc(SCc3ccccc3)sc2-c2ccc([N+](=O)[O-])cc2)c(OC)c1OC,4.96,4.86,4.47,4.79
,,,,,,,COc1ccc(-c2nc(SC)sc2-c2ccc(Cl)cc2)c(OC)c1OC,,< 4.00,< 4.00,4.02
,,,,,,,COc1ccc(-c2nc(SCc3ccccc3)sc2-c2ccccc2)c(OC)c1OC,4.56,4.41,4.34,4.25

Structure (SMILES),tubulin polymerization inhibition (active/inactive) [1],Activity [6] [%],Activity [7] [%],Activity [8] [%],Activity [9] [%],Activity [10] [%],Activity [11] [%],pIC50 [2],pIC50 [3],pIC50 [4],pIC50 [5]
COc1ccc(/C=C\c2cc(OC)c(OC)c(OC)c2)cc1O [COMBRETASTATIN A4],Active,,,,,,,6.17,7.19,5.80,7.01
